Assay results from ChEMBL document CHEMBL1138529, “Efficacy, pharmacokinetics, and metabolism of tetrahydroquinoline inhibitors of Plasmodium falciparum protein farnesyltransferase” (Antimicrob Agents Chemother, 2007).
Active and inactive are the calls of the source.

Columns and labels:
[1] = Metabolic stability in mouse liver microsomes; type: ADME, Microsome
Method in brief: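 Pooled female liver microsomes at 0.5 mg/ml in 0.1 M potassium phosphate pH 7.4, 3 mM MgCl2, 1 mM EDTA, with NADPH regenerating system (1 mM NADP+, 5 mM glucose-6-phosphate, 1 U/ml G6PDH). Preincubated 10 min at 37°C, then compound added to 1 μM final. Time points quenched with 3 volumes acetonitrile plus internal standard; parent quantified by LC/MS; half-life reported.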

[2] = Cmax in BALB/c mouse at 50 mg/kg, po; type: ADME, organism-based; parameters: dose 50 mg/kg, route oral; conditions: in vivo
Method in brief: (§1)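 50 mg/kg by oral gavage in 3% EtOH-7% Tween 80-90% normal saline to groups of three females (BALB/c mice, 8–10 weeks, tail bleed; Sprague-Dawley rats, 10–12 weeks, saphenous vein). Plasma extracted with acetonitrile/internal standard, LC/MS; means of three animals. Oral elimination half-life depends on absorption rate as well as elimination.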

[3] = Elimination half life in Sprague-Dawley rat at 50 mg/kg, po; type: ADME, organism-based; parameters: dose 50 mg/kg, route oral; conditions: in vivo, read-out: beta t1/2; method in brief: as §1
Plasmodium falciparum = assay: Antiplasmodial activity against chloroquine-resistant Plasmodium falciparum K1 by [3H]hypoxanthine uptake; type: functional; conditions: read-out: ED50 (the source's name)
Method in brief: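 Asynchronous cultures at 0.5% parasitemia and 0.5% hematocrit in RPMI 1640 with 20% heat-inactivated human A+ plasma, exposed to serially diluted inhibitor (top final 5 μM, from DMSO stock) under 5% CO2/5% O2/90% N2 at 37°C for 48 h. [3H]hypoxanthine was then added for 24 h and harvested counts were background-subtracted against DMSO-only controls. ED50 came from linear regression, as the mean of duplicates.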

[4] = AUC in Sprague-Dawley rat at 2 mg/kg, iv; type: ADME, organism-based; parameters: dose 2 mg/kg, route intravenous; conditions: plasma
Method in brief: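 Three female Sprague-Dawley rats per group (10–12 weeks), jugular-vein catheterized; 2 mg/kg in 3% EtOH-7% Tween 80-90% normal saline given through the catheter. Plasma drawn from the catheter at set times, acetonitrile extraction with internal standard, LC/MS quantification.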

Rattus norvegicus [5] = assay: Toxicity in Sprague-Dawley rat at 50 mg/kg, po; type: organism-based; parameters: dose 50 mg/kg, route oral; conditions: in vivo
Method in brief: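 Female Sprague-Dawley rats, 10-12 weeks, three per group. 50 mg/kg oral gavage in 3% EtOH-7% Tween 80-90% normal saline. Saphenous vein plasma sampled over time, and animals observed for adverse reactions.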

Rattus norvegicus [6] = assay: Toxicity in Plasmodium berghei NK65 infected Sprague-Dawley rat assessed as effect on white blood cell differentials at 50 mg/kg, perorally administered every 12 hrs for 3 days; type: organism-based; parameters: dose 50 mg/kg, route oral; conditions: in vivo, po
Method in brief: (§2)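 Female Sprague-Dawley rats, 10-12 weeks, n = 3 per schedule. Dosed 50 mg/kg by oral gavage every 8 h or every 12 h for 72 h. At the end of dosing, blood was sent to a clinical laboratory for complete blood counts, white cell differentials, electrolytes, glucose, renal function, liver enzymes and cholesterol.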

Rattus norvegicus [7] = assay: Toxicity in Plasmodium berghei NK65 infected Sprague-Dawley rat assessed as effect on liver enzyme levels at 50 mg/kg, perorally administered every 12 hrs for 3 days; type: organism-based; parameters: dose 50 mg/kg, route oral; conditions: in vivo, po, in the assay text read “every 8 hrs” for “every 12 hrs”; method in brief: as §2
Rattus norvegicus [8] = assay: Toxicity in Plasmodium berghei NK65 infected Sprague-Dawley rat assessed as effect on cholesterol levels at 50 mg/kg, perorally administered every 12 hrs for 3 days; type: organism-based; parameters: dose 50 mg/kg, route oral; conditions: in vivo, po, in the assay text read “every 8 hrs” for “every 12 hrs”; method in brief: as §2
Rattus norvegicus [9] = assay: Toxicity in Plasmodium berghei NK65 infected Sprague-Dawley rat assessed as effect on blood counts at 50 mg/kg, perorally administered every 8 hrs for 3 days; type: organism-based; parameters: dose 50 mg/kg, route oral; conditions: in vivo, po; method in brief: as §2
Rattus norvegicus [10] = assay: Toxicity in Plasmodium berghei NK65 infected Sprague-Dawley rat assessed as effect on liver enzyme levels at 50 mg/kg, perorally administered every 8 hrs for 3 days; type: organism-based; parameters: dose 50 mg/kg, route oral; conditions: in vivo, po; method in brief: as §2
Salmonella typhimurium = assay: Genotoxicity in Salmonella enterica serovar Typhimurium TA100 assessed as increase in number of revertants in presence of rat liver S9 fraction by Ames test; type: toxicity, organism-based; conditions: salmonella enterica subsp. enterica serovar typhimurium
Method in brief: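 Liquid-culture Ames assay run by a contractor: S. Typhimurium TA98 and TA100 exposed for 96 h in histidine-free medium, with and without rat liver S9, at 5, 10, 50 and 100 μM (plus higher concentrations); growth read spectrophotometrically by pH-indicator colour change. Parallel bacterial cytotoxicity assay at same concentrations.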

[11] = target: D(1A) dopamine receptor (Homo sapiens) (UniProt P21728); assay: Inhibition of dopamine D1 receptor at 10 uM
D(1A) dopamine receptor (Homo sapiens), sequence (P21728 whole entry): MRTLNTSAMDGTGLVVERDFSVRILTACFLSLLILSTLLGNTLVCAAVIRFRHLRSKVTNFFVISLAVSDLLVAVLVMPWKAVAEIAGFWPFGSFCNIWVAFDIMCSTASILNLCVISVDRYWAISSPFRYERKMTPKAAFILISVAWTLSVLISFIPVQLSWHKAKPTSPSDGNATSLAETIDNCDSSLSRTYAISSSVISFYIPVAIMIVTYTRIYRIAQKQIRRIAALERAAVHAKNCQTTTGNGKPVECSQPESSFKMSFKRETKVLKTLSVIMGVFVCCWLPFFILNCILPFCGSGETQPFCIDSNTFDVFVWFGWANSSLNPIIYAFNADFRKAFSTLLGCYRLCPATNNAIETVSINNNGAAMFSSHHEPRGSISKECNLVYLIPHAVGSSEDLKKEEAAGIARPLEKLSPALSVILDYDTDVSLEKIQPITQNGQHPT
Method in brief: (§3)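 Radioligand displacement at a contract lab across a panel of 50 receptors, ion channels and transporters, single test concentration 10 μM; loss of specific ligand binding reported as percent, with >50% decrease counted as significant.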

[12] = target: Histamine H2 receptor (Homo sapiens) (UniProt P25021); assay: Inhibition of histamine H2 receptor at 10 uM; method in brief: as §3
Histamine H2 receptor (Homo sapiens), sequence (P25021 whole entry): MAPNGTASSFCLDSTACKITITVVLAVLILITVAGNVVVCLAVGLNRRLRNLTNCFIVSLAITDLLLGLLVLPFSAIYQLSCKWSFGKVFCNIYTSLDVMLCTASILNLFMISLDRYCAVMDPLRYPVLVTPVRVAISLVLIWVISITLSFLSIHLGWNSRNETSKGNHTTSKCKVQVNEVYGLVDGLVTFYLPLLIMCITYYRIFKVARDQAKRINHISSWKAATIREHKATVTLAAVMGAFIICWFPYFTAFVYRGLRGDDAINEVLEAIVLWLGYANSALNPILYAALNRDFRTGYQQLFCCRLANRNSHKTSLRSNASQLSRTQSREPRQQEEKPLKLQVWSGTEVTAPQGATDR

[13] = target: Melatonin receptor type 1A (Homo sapiens) (UniProt P48039); assay: Inhibition of melatonin MT1 receptor at 10 uM; method in brief: as §3
Melatonin receptor type 1A (Homo sapiens), sequence (P48039 whole entry): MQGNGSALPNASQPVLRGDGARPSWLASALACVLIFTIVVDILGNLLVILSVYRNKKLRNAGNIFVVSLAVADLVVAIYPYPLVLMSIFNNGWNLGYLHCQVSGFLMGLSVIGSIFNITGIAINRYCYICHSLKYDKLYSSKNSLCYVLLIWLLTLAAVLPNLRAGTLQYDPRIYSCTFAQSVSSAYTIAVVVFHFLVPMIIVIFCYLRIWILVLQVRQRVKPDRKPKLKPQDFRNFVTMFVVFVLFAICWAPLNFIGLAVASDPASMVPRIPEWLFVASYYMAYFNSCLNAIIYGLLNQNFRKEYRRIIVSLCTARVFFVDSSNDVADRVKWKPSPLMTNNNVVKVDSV

[14] = target: Muscarinic acetylcholine receptor M1 (Homo sapiens) (UniProt P11229); assay: Inhibition of muscarinic M1 receptor at 10 uM; method in brief: as §3
Muscarinic acetylcholine receptor M1 (Homo sapiens), sequence (P11229 whole entry): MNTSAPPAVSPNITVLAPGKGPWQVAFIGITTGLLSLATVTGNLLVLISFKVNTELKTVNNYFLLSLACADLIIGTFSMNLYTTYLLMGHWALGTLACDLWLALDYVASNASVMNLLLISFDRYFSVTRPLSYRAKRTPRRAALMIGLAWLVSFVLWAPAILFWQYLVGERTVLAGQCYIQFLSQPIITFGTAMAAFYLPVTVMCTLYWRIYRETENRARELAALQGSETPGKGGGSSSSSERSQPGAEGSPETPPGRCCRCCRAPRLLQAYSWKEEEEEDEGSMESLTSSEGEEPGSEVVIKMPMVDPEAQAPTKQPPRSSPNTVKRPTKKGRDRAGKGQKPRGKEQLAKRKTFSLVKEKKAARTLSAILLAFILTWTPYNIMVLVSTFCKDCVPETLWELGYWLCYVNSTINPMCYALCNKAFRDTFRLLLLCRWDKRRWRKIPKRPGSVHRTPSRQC

[15] = target: 5-hydroxytryptamine receptor 2A (Homo sapiens) (UniProt P28223); assay: Inhibition of 5HT2A receptor at 10 uM
5-hydroxytryptamine receptor 2A (Homo sapiens), sequence (P28223 whole entry): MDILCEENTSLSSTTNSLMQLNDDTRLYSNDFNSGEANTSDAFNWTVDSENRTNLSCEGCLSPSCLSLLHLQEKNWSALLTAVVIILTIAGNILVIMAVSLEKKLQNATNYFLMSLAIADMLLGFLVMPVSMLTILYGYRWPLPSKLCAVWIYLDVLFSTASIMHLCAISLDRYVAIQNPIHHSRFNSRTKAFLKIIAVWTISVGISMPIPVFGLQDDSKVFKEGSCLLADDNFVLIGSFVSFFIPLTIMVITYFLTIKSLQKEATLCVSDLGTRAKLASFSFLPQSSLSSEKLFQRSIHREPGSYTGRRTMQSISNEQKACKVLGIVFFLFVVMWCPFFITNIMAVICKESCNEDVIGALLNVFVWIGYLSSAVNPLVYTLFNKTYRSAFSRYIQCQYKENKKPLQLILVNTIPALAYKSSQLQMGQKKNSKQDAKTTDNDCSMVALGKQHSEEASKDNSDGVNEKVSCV
Method in brief: (§4)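 Radioligand displacement screen by a contractor across 50 receptors, ion channels and transporters, test compound at 10 μM; decrease in specific ligand binding expressed as percentage, with >50% decrease taken as significant.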

[16] = target: Type-1 angiotensin II receptor (Homo sapiens) (UniProt P30556); assay: Inhibition of angiotensin AT1 receptor at 10 uM; method in brief: as §3
Type-1 angiotensin II receptor (Homo sapiens), sequence (P30556 whole entry): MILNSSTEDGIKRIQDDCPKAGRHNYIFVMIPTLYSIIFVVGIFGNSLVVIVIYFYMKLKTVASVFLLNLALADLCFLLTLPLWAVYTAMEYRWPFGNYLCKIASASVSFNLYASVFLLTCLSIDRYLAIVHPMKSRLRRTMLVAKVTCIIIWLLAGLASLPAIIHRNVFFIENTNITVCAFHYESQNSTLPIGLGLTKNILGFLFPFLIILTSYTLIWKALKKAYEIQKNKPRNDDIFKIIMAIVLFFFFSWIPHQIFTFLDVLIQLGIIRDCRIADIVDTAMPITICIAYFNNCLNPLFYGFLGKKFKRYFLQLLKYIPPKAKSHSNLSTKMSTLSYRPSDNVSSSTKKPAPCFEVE

[17] = target: C-C chemokine receptor type 1 (Homo sapiens) (UniProt P32246); assay: Inhibition of CCR1 receptor at 10 uM; method in brief: as §4
C-C chemokine receptor type 1 (Homo sapiens), sequence (P32246 whole entry): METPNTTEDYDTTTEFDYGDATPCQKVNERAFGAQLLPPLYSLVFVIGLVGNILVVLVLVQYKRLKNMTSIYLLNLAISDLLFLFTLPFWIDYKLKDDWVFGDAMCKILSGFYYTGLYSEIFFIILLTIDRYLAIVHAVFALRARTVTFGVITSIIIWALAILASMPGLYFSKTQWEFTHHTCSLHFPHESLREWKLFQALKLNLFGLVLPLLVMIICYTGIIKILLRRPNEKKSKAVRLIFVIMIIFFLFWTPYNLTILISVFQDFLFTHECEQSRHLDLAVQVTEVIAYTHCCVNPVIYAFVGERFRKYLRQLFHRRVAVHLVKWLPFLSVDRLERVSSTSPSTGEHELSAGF

[18] = target: C-X-C chemokine receptor type 2 (Homo sapiens) (UniProt P25025); assay: Inhibition of CXCR2 receptor at 10 uM; method in brief: as §4
C-X-C chemokine receptor type 2 (Homo sapiens), sequence (P25025 whole entry): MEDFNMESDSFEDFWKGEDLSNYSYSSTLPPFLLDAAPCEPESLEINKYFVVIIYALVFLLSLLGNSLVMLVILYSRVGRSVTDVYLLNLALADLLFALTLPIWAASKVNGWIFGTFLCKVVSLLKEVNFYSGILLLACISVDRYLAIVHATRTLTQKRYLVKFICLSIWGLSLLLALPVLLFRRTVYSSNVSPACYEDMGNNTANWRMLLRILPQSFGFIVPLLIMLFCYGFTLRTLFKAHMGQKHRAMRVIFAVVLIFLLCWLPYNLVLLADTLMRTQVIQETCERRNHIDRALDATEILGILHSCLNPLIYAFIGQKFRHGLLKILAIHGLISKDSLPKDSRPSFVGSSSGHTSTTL

[19] = target: Galanin receptor type 2 (Homo sapiens) (UniProt O43603); assay: Inhibition of Galanin receptor type 2 at 10 uM; method in brief: as §4
Galanin receptor type 2 (Homo sapiens), sequence (O43603 whole entry): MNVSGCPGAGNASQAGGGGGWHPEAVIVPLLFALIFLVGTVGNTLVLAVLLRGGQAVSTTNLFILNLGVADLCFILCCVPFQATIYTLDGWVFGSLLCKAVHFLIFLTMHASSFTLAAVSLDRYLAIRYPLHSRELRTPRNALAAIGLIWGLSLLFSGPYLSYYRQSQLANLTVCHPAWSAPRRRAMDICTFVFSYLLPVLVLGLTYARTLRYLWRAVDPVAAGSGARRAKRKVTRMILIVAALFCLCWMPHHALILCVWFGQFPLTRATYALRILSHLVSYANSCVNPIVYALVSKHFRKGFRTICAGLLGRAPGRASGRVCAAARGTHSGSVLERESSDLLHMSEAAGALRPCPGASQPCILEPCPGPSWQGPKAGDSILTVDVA

[20] = target: Neuropeptide Y receptor type 2 (Homo sapiens) (UniProt P49146); assay: Inhibition of neuropeptide Y2 receptor at 10 uM; method in brief: as §3
Neuropeptide Y receptor type 2 (Homo sapiens), sequence (P49146 whole entry): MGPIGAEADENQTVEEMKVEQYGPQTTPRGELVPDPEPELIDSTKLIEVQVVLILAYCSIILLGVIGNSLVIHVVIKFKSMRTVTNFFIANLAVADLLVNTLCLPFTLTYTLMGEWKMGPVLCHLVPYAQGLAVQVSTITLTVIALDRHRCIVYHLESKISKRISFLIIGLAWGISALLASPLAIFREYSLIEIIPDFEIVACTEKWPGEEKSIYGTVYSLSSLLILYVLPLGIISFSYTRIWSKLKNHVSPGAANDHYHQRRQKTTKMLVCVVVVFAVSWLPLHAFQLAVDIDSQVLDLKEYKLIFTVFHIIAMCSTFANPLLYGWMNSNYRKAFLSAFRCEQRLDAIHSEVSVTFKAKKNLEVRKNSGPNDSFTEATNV

[21] = Inhibition of somatostatin receptor at 10 uM
Method in brief: (§5)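 Radioligand displacement screen at a 10 μM test concentration, run by a contract lab across a panel of 50 receptors, pharmacologically active ion channels and transporters. The read-out is the decrease in specific radiolabeled ligand binding, expressed as a percentage. A decrease above 50% was considered significant.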

[22] = Inhibition of L-type calcium channel at verapamil site at 10 uM; method in brief: as §5
[23] = Inhibition of Potassium channel at 10 uM; method in brief: as §5
[24] = Inhibition of Sodium channel site 2 at 10 uM; method in brief: as §5
[25] = target: Adenosine A2A receptor (Homo sapiens) (UniProt P29274); assay: Inhibition of adenosine A2A receptor at 10 uM
Adenosine A2A receptor (Homo sapiens), sequence (P29274 whole entry, looked up): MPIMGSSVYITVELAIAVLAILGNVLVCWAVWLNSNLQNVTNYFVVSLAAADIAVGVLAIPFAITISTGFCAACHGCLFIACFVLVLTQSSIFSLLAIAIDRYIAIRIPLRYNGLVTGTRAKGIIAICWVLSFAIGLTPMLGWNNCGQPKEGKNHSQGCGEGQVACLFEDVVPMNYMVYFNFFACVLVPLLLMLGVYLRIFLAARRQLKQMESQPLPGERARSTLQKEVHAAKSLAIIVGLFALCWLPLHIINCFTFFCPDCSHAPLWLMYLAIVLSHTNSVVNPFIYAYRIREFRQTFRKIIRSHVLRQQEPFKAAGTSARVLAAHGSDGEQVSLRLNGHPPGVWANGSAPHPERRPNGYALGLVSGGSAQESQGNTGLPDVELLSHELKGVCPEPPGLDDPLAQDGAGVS

Plasmodium berghei = assay: Antiplasmodial activity as reduced parasitaemia against Plasmodium berghei NK65 infected Sprague-Dawley rat at 50 mg/kg every 12 hrs peroral dose for 3 days

COC(=O)N1CCC(CN(C2Cc3cc(C#N)ccc3N(Cc3cncn3C)C2)S(=O)(=O)c2ccccn2)CC1 (stereo not drawn)
41 min: half-life [3]
15 nM: EC50 (Plasmodium falciparum)
4.2 µM: Cmax [2]
Non-toxic: Activity (Rattus norvegicus [5]) | Activity (Rattus norvegicus [6]) | Activity (Rattus norvegicus [7]) | Activity (Rattus norvegicus [8]) | Activity (Rattus norvegicus [9]) | Activity (Rattus norvegicus [10]) | Activity (Salmonella typhimurium)
0.533 µM·h: AUC [4]
inactive: inhibition [11] | inhibition [12] | inhibition [13] | inhibition [15] | inhibition [16] | inhibition [17] | inhibition [18] | inhibition [19] | inhibition [20] | inhibition [21] | inhibition [22] | inhibition [23] | inhibition [24] | inhibition [25] | Activity (Plasmodium berghei)
5.8 min: half-life [1]
64%: inhibition [14]
